The values below come from ChEMBL document CHEMBL1152740, “Synthesis and pharmacological activities of some sesquiterpene quinones and hydroquinones” (Bioorg Med Chem, 2009).

Molecules are shown by their SMILES. ≈ marks a conversion by molar mass, not a printed value. Calls of active or inactive are those of the source. The rule behind the calls is not given here.

One series relates to Neutrophil. Briefly: Inhibition of serum-opsonized zymosan-stimulated ROS production in bovine neutrophils by luminol-dependent chemiluminescence assay. To be noted: Bos taurus. The series is classed as functional, cell-based.
A further series deals with HeLa. Briefly: Cytotoxicity against human HeLa cells. The series is classed as functional. The gist of the method: (§1)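 GI50 or CC50 values were read from mean dose-response curves, with 4 parallels per concentration.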
In another series the test system is K562. Briefly: Antiproliferative activity against human K562 cells. It counts as functional. The gist of the method:
as §1

In the next series the test system is L929. Briefly: Antiproliferative activity against mouse L929 cells. It counts as cell-based. In short, it runs like this: as §1
In series [1] the target is Dehydrogenase/reductase SDR family member 9 (Homo sapiens) (UniProt Q9BPW9). Description: Inhibition of 3alpha-HSD.
A further series has as its system MCF7. Description: Growth inhibition of human MCF7 cells. The series is classed as functional. The gist of the method:
as §1

The next series relates to HepG2. Briefly: Growth inhibition of human HepG2 cells. The series is classed as functional. In short, it runs like this: as §1
A short description of series [2]: Growth inhibition of human HM02 cells. It counts as functional. The gist of the method: as §1
Series [3] concerns the target T1, Prostaglandin G/H synthase 2 (Homo sapiens, UniProt P35354).
T1 sequence (P35354 whole entry): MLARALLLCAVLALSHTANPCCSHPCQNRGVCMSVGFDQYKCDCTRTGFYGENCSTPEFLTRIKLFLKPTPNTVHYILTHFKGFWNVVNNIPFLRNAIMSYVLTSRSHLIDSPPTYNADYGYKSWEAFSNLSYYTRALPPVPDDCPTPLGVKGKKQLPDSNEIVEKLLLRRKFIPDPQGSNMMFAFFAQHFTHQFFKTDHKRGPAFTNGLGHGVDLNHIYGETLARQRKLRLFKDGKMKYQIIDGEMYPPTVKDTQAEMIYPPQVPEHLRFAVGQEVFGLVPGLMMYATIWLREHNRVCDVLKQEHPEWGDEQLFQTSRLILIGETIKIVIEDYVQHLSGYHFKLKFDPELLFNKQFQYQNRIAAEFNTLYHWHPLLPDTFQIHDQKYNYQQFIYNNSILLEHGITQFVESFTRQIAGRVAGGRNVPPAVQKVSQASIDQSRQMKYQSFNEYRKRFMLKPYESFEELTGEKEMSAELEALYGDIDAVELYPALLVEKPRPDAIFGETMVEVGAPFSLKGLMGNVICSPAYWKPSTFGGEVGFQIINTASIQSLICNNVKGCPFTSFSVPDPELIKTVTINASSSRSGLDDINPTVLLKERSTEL

Sequence of Dehydrogenase/reductase SDR family member 9 (Homo sapiens) (Q9BPW9 whole entry): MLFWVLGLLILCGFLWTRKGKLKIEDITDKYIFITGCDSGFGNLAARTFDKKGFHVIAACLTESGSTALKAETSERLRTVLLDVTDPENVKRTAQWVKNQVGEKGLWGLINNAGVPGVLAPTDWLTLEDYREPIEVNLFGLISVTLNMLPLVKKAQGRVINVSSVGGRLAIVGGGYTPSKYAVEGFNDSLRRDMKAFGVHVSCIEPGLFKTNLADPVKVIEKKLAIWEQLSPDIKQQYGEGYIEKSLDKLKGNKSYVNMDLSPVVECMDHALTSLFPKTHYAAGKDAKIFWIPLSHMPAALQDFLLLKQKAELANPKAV

On to `C=C1CC[C@@H]2C(C)(C)CCC[C@@]2(C)[C@@H]1CC1=CC(=O)C=CC1=O`, for which the result with Neutrophil was Active.
As a reminder, the CC50 is the concentration at which the toxic effect on the cells reaches its halfway point. Read a high CC50 as lower toxicity to the cells. Usually GI50 stands for the concentration at which growth is held to half of that of the control. Low readings indicate greater sensitivity of the cells, high ones lower sensitivity of the cells. The compound `COc1ccc(O)c(O)c1C[C@@]1(C)C2=C(CC[C@@H]1C)C(C)(C)CCC2` (racemic) [SESQUITERPENE HYDROQUINONE] showed a CC50 in the series with HeLa of 41.3 µM. Besides, the GI50 worked out at 25.6 µM with K562 and 59.9 µM in the series on L929.
With `CC1=CC[C@H]2C(C)(C)CCC[C@]2(C)[C@H]1/C=C1\C=C2OCOC2=CC1=O` (racemic), the CC50 with HeLa was determined as 7.4 µM. Also, the outcome in series [1] was Active. Also, the GI50 is 3.5 µM in the series on K562 and 6.2 µM in the series with L929.
Regarding `CC1=CC[C@@H]2C(C)(C)CCC[C@@]2(C)[C@@H]1Cc1cc(O)ccc1O`, the outcome in the series on Neutrophil was Active.
Regarding `CC1=CC[C@@H]2C(C)(C)CCC[C@@]2(C)[C@@H]1CC1=CC(=O)C=CC1=O`, the result (in the series with Neutrophil; in series [1]) was Active.
For the compound `C=C1CC[C@@H]2C(C)(C)CCC[C@@]2(C)[C@@H]1Cc1cc(O)ccc1O`, the outcome (in the series on Neutrophil; in [1]) was Active.
As to `COc1c(C[C@H]2C(C)=CC[C@H]3C(C)(C)CCC[C@]23C)cc2c(c1C=O)OCO2` (racemic) [PROTECTED SIPHONODICTYAL C], half-maximal cytotoxicity with HeLa (CC50) was put at 41.4 µM. In addition, in [1], the outcome was Active. The values for the GI50 in the series with K562 and with L929 were 21.1 µM and 24 µM, respectively.
In the case of `C=C1CC[C@@H]2C(C)(C)CCC[C@@]2(C)[C@@H]1CC1=C(O)C(=O)C=C(OC)C1=O` (racemic), in the series on HeLa, the CC50 came out at 72.1 µM. Besides, the GI50 in the series on MCF7 stood at 2.4 µg/mL (≈ 6.69 µM); in the series with K562, 8.4 µM; in the series on L929, 20.9 µM; in the series with HepG2 it was 6 µg/mL (≈ 16.7 µM); in series [2], 5.3 µg/mL (≈ 14.8 µM). Also, the outcome in series [1] was Active.
With `COC1=CC(=O)C(O)=C(C[C@@]2(C)C3=C(CC[C@@H]2C)C(C)(C)CCC3)C1=O` (racemic), the CC50 in the series on HeLa turned out to be 62.3 µM. Also, the GI50 was determined as 6.1 µM in the series with K562 and 14 µM in the series on L929.
On to `COC1=CC(=O)C(OC)=C(/C=C2\[C@@H](C)CC[C@H]3C(C)(C)CCC[C@]23C)C1=O`, for which half-maximal cytotoxicity in the series on HeLa (CC50) was put at 75.3 µM. Moreover, the figures for the GI50 in the series with K562 and in the series on L929 were 20.7 µM and 41.6 µM, respectively.
The corresponding values for `C=C1CC[C@H]2C(C)(C)CCC[C@]2(C)[C@H]1/C=C1\C=C2OCOC2=CC1=O` (racemic) [SESQUITERPENE CYCLOHEXADIENONE] are 20.6 µM, 6.2 µM and 12.9 µM.
Regarding `COC1=CC(=O)C(=O)C(C[C@@]2(C)C3=C(CC[C@@H]2C)C(C)(C)CCC3)=C1OC` (racemic), in the series on HeLa, the CC50 came out at 61.3 µM. The result in series [1] was Active. For the same compound, the concentration for 50% growth inhibition (GI50) was 26.6 µM with K562 and 73.4 µM with L929.
As usually defined, the IC50 is the concentration at which inhibition is half-maximal. Read a high IC50 as lower potency. Regarding `COc1ccc(O)c(O)c1/C=C1\[C@@H](C)CC[C@H]2C(C)(C)CCC[C@]12C` (racemic) [(+/-)-WIEDENDIOL B], the CC50 in the series on HeLa was determined as 38.1 µM. This compound registered an IC50 in series [3] of 0.7 µM. The outcome in [1] was Active. The GI50 is 35.8 µM with K562 and 63.1 µM in the series on L929.
In the case of `COc1cccc2c1C(=O)c1c(O)c3c(c(O)c1C2=O)C[C@@](O)(C(=O)CO)C[C@@H]3O[C@H]1C[C@H](N)[C@H](O)[C@H](C)O1` [DOXORUBICIN], in the series with HeLa, half-maximal cytotoxicity (CC50) was put at 2 µM. Besides, the values for the concentration for 50% growth inhibition (GI50) with K562 and in the series with L929 were 1 µM and 1.2 µM, respectively.
Regarding `COC1=CC(=O)C(O)=C(/C=C2\[C@@H](C)CC[C@H]3C(C)(C)CCC[C@]23C)C1=O` (racemic), the CC50 in the series on HeLa amounted to 75.1 µM. Besides, the concentration for 50% growth inhibition (GI50) stood at 2.6 µg/mL (≈ 7.25 µM) in the series on MCF7; 13.4 µM in the series with K562; 27.1 µM with L929; 3.6 µg/mL (≈ 10 µM) in the series with HepG2; 3.1 µg/mL (≈ 8.65 µM) in series [2]. The result in [1] was Active.
